ChEMBL document CHEMBL1138222, “9-Benzylidene-naphtho[2,3-b]thiophen-4-ones as novel antimicrotubule agents-synthesis, antiproliferative activity, and inhibition of tubulin polymerization” (J Med Chem, 2006)
pEC50, pIC50: −log10 of the molar value. Active and inactive are the calls of the source. No cut-off for these calls is given here.

How the values were obtained:
SF-268 = test: Antiproliferative activity against SF268 cells by XTT assay after 48 hrs; assay type: functional, cell-based; conditions: Homo sapiens, SF-268, 48 h
How it was run: (§1)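 Tumour cell lines were seeded at 1 × 10^3 to 8 × 10^4 cells/well for logarithmic growth and exposed to a concentration series for 48 h. Proliferation was read as cellular metabolic activity by XTT. IC50 came from dose-response curves by nonlinear regression, with at least two replicates.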

[1] = Cell cycle arrest in KB/HeLa cells by accumulation at G2/M phase at 0.1 nM; assay type: functional, cell-based; conditions: Homo sapiens
How it was run: (§2)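 Subconfluent KB/HeLa cells were treated with a concentration series for 24 h at 37 °C, then detached and fixed in 70% ethanol. DNA was stained with propidium iodide alongside RNase digestion and measured by flow cytometry. Phase fractions came from cell-cycle modelling software, and IC50 from nonlinear regression.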

P388 [2] = test: Inhibition of P388 cells growth subcutaneously implanted in CD2F1 mouse at 50 mg/kg, ip between 9 to 14 days; assay type: functional, organism-based; design: dose 50 mg/kg
How it was run: (§3)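 Female CD2F1 mice aged 5-6 weeks received ~1 mm3 P388 tumour fragments subcutaneously on day 0. Dosing was intraperitoneal at 0.1 mL/10 g on days 5, 12 and 19, at 100, 50 or 25 mg/kg; controls received DMSO vehicle. Body weight and subcutaneous tumour growth were recorded three times per week.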

[3] = Cell cycle arrest in KB/HeLa cells by accumulation at S phase at 1 nM; assay type: functional, cell-based; conditions: Homo sapiens; how it was run: as §2
K562 [4] = test: Cell cycle arrest in K562 cells by accumulation at G2/M phase at 0.1 uM; assay type: functional, Homo sapiens
How it was run: (§4)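 K562 leukaemia cells were exposed to compound for 24 h at 37 °C, pelleted, and washed in PBS. They were fixed in ice-cold 70% ethanol for 30 min at 4 °C. Staining was 30 min in the dark with propidium iodide (0.2 mg/mL) plus RNase (2 mg/mL) in PBS. DNA content was measured by flow cytometry with 488 nm argon laser excitation.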

K562 [5] = test: Cell cycle arrest in K562 cells by accumulation at G2/M phase at 0.06 uM; assay type: functional, Homo sapiens; how it was run: as §4
[6] = Cell cycle arrest in KB/HeLa cells by accumulation at G1 phase at 0.3 nM; assay type: functional, cell-based; conditions: Homo sapiens; how it was run: as §2
[7] = Cell cycle arrest in KB/HeLa cells by accumulation at S phase at 10 nM; assay type: functional, cell-based; conditions: Homo sapiens; how it was run: as §2
RKO [8] = test: Antiproliferative activity against RKO cells by XTT assay after 48 hrs; assay type: functional, cell-based; conditions: Homo sapiens
How it was run: (§5)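 RKO colon adenocarcinoma cells carry an ecdysone-inducible p27kip1 vector. On day 1 they were plated with 3 µM ponasterone A (induced, 2 × 10^4 cells/well) or without it (not induced, 6 × 10^3 cells/well) and held 24 h at 37 °C. Compound or DMSO control was then added for 48 h at 37 °C, followed by a standard XTT read-out.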

[9] = Cell cycle arrest in KB/HeLa cells by accumulation at G1 phase at 31.6 nM; assay type: functional, cell-based; conditions: Homo sapiens; how it was run: as §2
[10] = Cell cycle arrest in KB/HeLa cells by accumulation at G2/M phase at 3.16 nM; assay type: functional, cell-based; conditions: Homo sapiens
[11] = Cell cycle arrest in KB/HeLa cells by accumulation at S phase at 31.6 nM; assay type: functional, cell-based; conditions: Homo sapiens; how it was run: as §2
[12] = Cell cycle arrest in KB/HeLa cells by accumulation at G2/M phase at 100 nM; assay type: functional, cell-based; conditions: Homo sapiens; how it was run: as §2
MDR = test: Antiproliferative activity against LT12 MDR cells by XTT assay after 48 hrs; assay type: functional, cell-based; conditions: Rattus norvegicus; how it was run: as §1
Mus musculus [13] = test: Increase in survival of CD2F1 mouse subcutaneously implanted with P388 cells at 25 mg/kg after 21 days; assay type: functional; conditions: route intraperitoneal
[14] = Cell cycle arrest in KB/HeLa cells by accumulation at S phase at 0.1 nM; assay type: functional, cell-based; conditions: Homo sapiens; how it was run: as §2
[15] = Cell cycle arrest in KB/HeLa cells by accumulation at S phase at 316 nM; assay type: functional, cell-based; conditions: Homo sapiens; how it was run: as §2
K562 [16] = test: Cell cycle arrest in K562 cells by accumulation at G2/M phase at 0.03 uM; assay type: functional, Homo sapiens; how it was run: as §4
P388 [17] = test: Inhibition of P388 cells growth subcutaneously implanted in CD2F1 mouse at 25 mg/kg, ip after 7 days; assay type: functional, organism-based; design: dose 25 mg/kg; how it was run: as §3
[18] = Cell cycle arrest in KB/HeLa cells by accumulation at G2/M phase at 10 nM; assay type: functional, cell-based; conditions: Homo sapiens; how it was run: as §2
P388 [19] = test: Antiproliferative activity against P388 ADR cells by XTT assay after 48 hrs; assay type: functional, cell-based; conditions: Mus musculus, P388, 48 h; how it was run: as §1
NCI-H460 = test: Antiproliferative activity against NCI-H460 cells by XTT assay after 48 hrs; assay type: functional, cell-based; conditions: Homo sapiens, NCI-H460, 48 h; how it was run: as §1
[20] = Cell cycle arrest in KB/HeLa cells by accumulation at G1 phase at 3.16 nM; assay type: functional, cell-based; conditions: Homo sapiens; how it was run: as §2
Mus musculus [21] = test: Increase in survival of CD2F1 mouse subcutaneously implanted with P388 cells at 100 mg/kg after 21 days; assay type: functional; conditions: route intraperitoneal
L1210 [22] = test: Antiproliferative activity against L1210 cells by XTT assay after 48 hrs; assay type: functional, cell-based; conditions: Mus musculus, L1210, 48 h; how it was run: as §1
cells = conditions: Rattus norvegicus, LT12, 48 h
[23] = Cell cycle arrest in KB/HeLa cells by accumulation at G1 phase at 1 nM; assay type: functional, cell-based; conditions: Homo sapiens; how it was run: as §2
[24] = Cell cycle arrest in KB/HeLa cells by accumulation at G2/M phase; assay type: functional, cell-based; conditions: Homo sapiens; how it was run: as §2
[25] = Cell cycle arrest in KB/HeLa cells by accumulation at G1 phase at 316 nM; assay type: functional, cell-based; conditions: Homo sapiens; how it was run: as §2
Tubulin (Homo sapiens) [26] = molecular target: T1, Tubulin (Homo sapiens) (UniProt P68371+Q9H4B7+P0DPH7+P68366+Q13509+Q71U36+P04350+Q3ZCM7+P07437+P68363+Q9BQE3+Q6PEY2+Q13885+Q9BVA1+Q9BUF5); test: Displacement of [3H]colchicine from tubulin by SPA assay; assay type: protein-complex assay
[27] = Cell cycle arrest in KB/HeLa cells by accumulation at G1 phase at 100 nM; assay type: functional, cell-based; conditions: Homo sapiens; how it was run: as §2
SK-OV-3 = test: Antiproliferative activity against SKOV3 cells by XTT assay after 48 hrs; assay type: functional, cell-based; conditions: Homo sapiens, SK-OV-3, 48 h; how it was run: as §1
[28] = Cell cycle arrest in KB/HeLa cells by accumulation at G2/M phase at 0.3 nM; assay type: functional, cell-based; conditions: Homo sapiens; how it was run: as §2
P388 [29] = test: Antiproliferative activity against P388 cells by XTT assay after 48 hrs; assay type: functional, cell-based; conditions: Mus musculus, P388, 48 h; how it was run: as §1
[30] = Cell cycle arrest in KB/HeLa cells by accumulation at G2/M phase at 31.6 nM; assay type: functional, cell-based; conditions: Homo sapiens; how it was run: as §2
[31] = Cell cycle arrest in KB/HeLa cells by accumulation at S phase at 100 nM; assay type: functional, cell-based; conditions: Homo sapiens; how it was run: as §2
[32] = Antiproliferative activity against KB/HeLa cells by XTT assay after 48 hrs; assay type: functional, cell-based; conditions: Homo sapiens; how it was run: as §1
[33] = Cell cycle arrest in KB/HeLa cells by accumulation at S phase at 3.16 nM; assay type: functional, cell-based; conditions: Homo sapiens; how it was run: as §2
[34] = Cell cycle arrest in KB/HeLa cells by accumulation at G1 phase at 0.1 nM; assay type: functional, cell-based; conditions: Homo sapiens; how it was run: as §2
[35] = Cell cycle arrest in KB/HeLa cells by accumulation at G2/M phase at 316 nM; assay type: functional, cell-based; conditions: Homo sapiens; how it was run: as §2
[36] = Cell cycle arrest in KB/HeLa cells by accumulation at G2/M phase at 1 nM; assay type: functional, cell-based; conditions: Homo sapiens; how it was run: as §2
RKO [37] = test: Antiproliferative activity against RKO cells with ectopic-induced p27kip1-expression by XTT assay after 48 hrs; assay type: functional, cell-based; conditions: Homo sapiens; how it was run: as §5
K562 [38] = test: Antiproliferative activity against human K562 cell line; assay type: functional, cell-based
Mus musculus [39] = test: Increase in survival of CD2F1 mouse subcutaneously implanted with P388 cells at 50 mg/kg after 21 days; assay type: functional; conditions: route intraperitoneal
[40] = Cell cycle arrest in KB/HeLa cells by accumulation at S phase at 0.3 nM; assay type: functional, cell-based; conditions: Homo sapiens; how it was run: as §2
Tubulin = Tubulin (Sus scrofa, UniProt P02554+P02550); test: Inhibition of tubulin polymerization in porcine brain
[41] = Cell cycle arrest in KB/HeLa cells by accumulation at G1 phase at 10 nM; assay type: functional, cell-based; conditions: Homo sapiens; how it was run: as §2
Tubulin (Homo sapiens) [42] = molecular target: T1, Tubulin (Homo sapiens); test: Displacement of [3H]paclitaxel from tubulin by SPA assay; assay type: protein-complex assay
L1210 [43] = test: Antiproliferative activity against L1210 VCR cells by XTT assay after 48 hrs; assay type: functional, cell-based; conditions: Mus musculus, L1210, 48 h; how it was run: as §1

For `COc1cc(/C=C2/c3ccccc3C(=O)c3ccsc32)cc(OC)c1O`, the pIC50 (SF-268) was 7.15, the Activity [1] was 9.7% and the Activity (P388 [2]) was “Active”. For the same molecule, the Activity [3] was 25.9%, the Activity (K562 [4]) was 72% and the Activity (K562 [5]) was 55%. The Activity [6] was 65.6%, the Activity [7] was 26.5% and the pIC50 (RKO [8]) was 7.52. It also gave an Activity [9] of 65.4%, an Activity [10] of 9.2% and an Activity [11] of 26%. For the same molecule, the Activity [12] was 52.2%, the pIC50 (MDR) was 6.77 and the Activity (Mus musculus [13]) was 83%. For the same molecule, the Activity [14] was 24.6%, the Activity [15] was 9.8% and the Activity (K562 [16]) was 23%. The Activity (P388 [17]) was “Active”, the Activity [18] was 8.8% and the pIC50 (P388 [19]) was 6.66. It also gave a pIC50 (NCI-H460) of 7.30, an Activity [20] of 66.3% and an Activity (Mus musculus [21]) of 106%. For the same molecule, the pIC50 (L1210 [22]) was 6.47, the pIC50 (cells) was 6.89 and the Activity [23] was 65.7%. The pEC50 [24] was 7.01, the Activity [25] was 0.8% and the Activity (Tubulin (Homo sapiens) [26]) was 0.27 µM. For the same molecule, the Activity [27] was 31.7%, the pIC50 (SK-OV-3) was 7.15 and the Activity [28] was 9.1%. The pIC50 (P388 [29]) was 7.30, the Activity [30] was 8.6% and the Activity [31] was 16.2%. For the same molecule, the pIC50 [32] was 7.30, the Activity [33] was 24.5% and the Activity [34] was 65.8%. The Activity [35] was 89.5%, the Activity [36] was 8.4% and the pIC50 (RKO [37]) was < 5.05. The pIC50 (K562 [38]) was 7.30, the Activity (Mus musculus [39]) was 111% and the Activity [40] was 25.3%. For the same molecule, the IC50 (Tubulin) was 380 nM, the Activity [41] was 64.8% and the Activity (Tubulin (Homo sapiens) [42]) was “inactive”. For the same molecule, the pIC50 (L1210 [43]) was 6.17.
